This sample holds only a part of the variants without activity.
B1: tRNA (parent)
chain: GUUCCGUUGGCGUAAUGGUAACGCGUCUCCCUCCUAAGGAGAAGACUGCGGGUUCGAGUCCCGUACGGAACG

Variants of: B1
Test: yeast fitness relative to wild type (ratio to wild type); higher = fitter; tRNA-Arg(CCU), competitive growth, 37 C, YPD
Procedure, shortened: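 Start and end populations of a pooled competition were compared by 100-nucleotide paired-end sequencing of gene amplicons. The Saccharomyces cerevisiae strains carried tRNA-Arg(CCU) gene variants at the native genomic locus, synthesised with a 3% per-site mutation rate at 69 sites, and competed in YPD at 37°C for 24 hours in six parallel replicates. Darwinian fitness relative to wild type was based on the change in genotype frequencies. Genotypes required ≥ 100 starting reads, and estimates < 0.5 were set to 0.5.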

Going from U28C A36C to C29A A57G U64A, the yeast fitness falls from 0.579 to at most 0.5.

Going from C27U U32C A65U A70C to C27U U28G A42U, the yeast fitness rises from at most 0.5 to 0.535.

Compared with U28A C60A, U28A C60G is higher in yeast fitness: 0.535 for the first, 0.572 for the second.

First: U28C A37C G56A U59C
Second: C27U G67A A69U
The yeast fitness of the first is lower: at most 0.5 for the first, 0.692 for the second.

Compared with C27U G41A C60A, U28C A45U is higher in yeast fitness: 0.878 for the first, 0.985 for the second.

First: U28C A45C
Second: C27U C46A G50A
The yeast fitness of the first is higher: 0.993 for the first, 0.73 for the second.

First: C29A A37G
Second: C29A A37U A43C
The yeast fitness of the first is lower: 0.545 for the first, 0.733 for the second.

Going from U28C A40C to U28C A40U, the yeast fitness rises from 0.902 to 1.01.

Compared with U28A A45G, U28A C29G G68C is lower in yeast fitness: 0.762 for the first, at most 0.5 for the second.

Going from C29A A57C U59A to C27U C49U U54A A57G C66A, the yeast fitness rises from 0.55 to 0.629.

Going from C27U U54G to C27U U54C, the yeast fitness rises from 0.581 to 0.93.

First: U28C G68C
Second: U28C C33A A42C A45U A69C
The yeast fitness of the first is higher: 0.884 for the first, 0.622 for the second.

First: U28C G67C
Second: U28A A37G
The yeast fitness of the first is higher: 0.845 for the first, 0.658 for the second.

First: U28A A37C
Second: U28C C29G C30G A36G
The yeast fitness of the first is higher: 0.657 for the first, at most 0.5 for the second.

Compared with U28A A70G, U28A U54A is lower in yeast fitness: 0.904 for the first, 0.594 for the second.

Compared with U28C C33G C66A, U28G G41C C55G A70U is lower in yeast fitness: 0.616 for the first, at most 0.5 for the second.

U28G C31U A40C A70U and U28G C31A C61U cannot be ordered by yeast fitness: at most 0.5 for the first, at most 0.5 for the second.

U28C G38C G52A and U28C G38A A40C A45G G48A cannot be ordered by yeast fitness: at most 0.5 for the first, at most 0.5 for the second.

Compared with U28C A70C, U28A C34G is lower in yeast fitness: 0.878 for the first, 0.707 for the second.

Compared with C27U C46U C61A, U28C G63A A70G is higher in yeast fitness: at most 0.5 for the first, 0.685 for the second.

C27U G38A G68C and C29A A36C G51A U53C U64C A65U cannot be ordered by yeast fitness: at most 0.5 for the first, at most 0.5 for the second.

Compared with C29A A36U A40U C55U G56A U59C, U28A C29G G51A G56A G67C is higher in yeast fitness: at most 0.5 for the first, 0.585 for the second.

First: C27U U28G A40C C46A C49U A70U
Second: C29A A37U G38C A40C A43C C46U
The yeast fitness of the first is higher: 0.695 for the first, 0.599 for the second.

U28C G41C C60A C66U and U28A C31G A57G C62U cannot be ordered by yeast fitness: at most 0.5 for the first, at most 0.5 for the second.

Going from U28A C29G C33U C34G A42U to U28G C30G A40C A42U G67A, the yeast fitness falls from 0.536 to at most 0.5.

C27U G51A U64A A69G and U28A A42G U64A cannot be ordered by yeast fitness: at most 0.5 for the first, at most 0.5 for the second.

First: U28A U35G C62A
Second: U28G A70G
The yeast fitness of the first is lower: at most 0.5 for the first, 0.826 for the second.

Going from C27U G48A C49U G67A to U28G U32A A43C, the yeast fitness falls from 0.674 to at most 0.5.

Compared with C27U G39C G52A G56A, C27U C34G G50A G68C is lower in yeast fitness: 0.559 for the first, at most 0.5 for the second.

U28A C29G G51A G56A C66G and U28C A43C C46A G48C cannot be ordered by yeast fitness: at most 0.5 for the first, at most 0.5 for the second.

Going from C27U U64C to U28C G41C, the yeast fitness falls from 0.969 to 0.712.

First: U28C G41A
Second: C27U G38A C66U
The yeast fitness of the first is higher: 0.783 for the first, 0.623 for the second.

U28G C46G C61U and C27U U53A G67A cannot be ordered by yeast fitness: at most 0.5 for the first, at most 0.5 for the second.

Compared with U28G A57C, U28A G56C is lower in yeast fitness: 0.587 for the first, at most 0.5 for the second.

Compared with U28C G50U, C27U G38A A69U is higher in yeast fitness: 0.602 for the first, 0.667 for the second.

Compared with U28G A40C A42G A69C, U28G A65C is lower in yeast fitness: 0.808 for the first, 0.669 for the second.

First: U28C C33U A45U
Second: C29A A45C C46G G68C
The yeast fitness of the first is higher: 0.578 for the first, at most 0.5 for the second.

First: U28C C61G
Second: U28C G56C
The yeast fitness of the first is higher: 0.583 for the first, 0.53 for the second.

C27U U35G A57C A65C A70U and U28A C31U C66A cannot be ordered by yeast fitness: at most 0.5 for the first, at most 0.5 for the second.

Compared with U28G C29A G41C A43U, U28A C29A is higher in yeast fitness: at most 0.5 for the first, 0.598 for the second.

Going from U28A C29G to U28A A65U, the yeast fitness rises from 0.558 to 0.642.

First: U28A A65G
Second: U28A A37C C61G G68U
The yeast fitness of the first is higher: 0.791 for the first, at most 0.5 for the second.

Compared with C27U C49G A69U, U28G C30U is higher in yeast fitness: 0.542 for the first, 0.693 for the second.

Going from U28C A42G U47A to C27U G58C A70U, the yeast fitness rises from 0.535 to 0.876.

First: C27U U32C
Second: U28A C29U A45C A69C
The yeast fitness of the first is higher: 0.844 for the first, 0.541 for the second.

U28C A45C G50A C62U and U28A C31A A42C A45U G48A G51A U64A cannot be ordered by yeast fitness: at most 0.5 for the first, at most 0.5 for the second.

Compared with C27U G67U, C27U G67C is lower in yeast fitness: 0.854 for the first, 0.771 for the second.

U28C U32C C62A and C27U C33U G38C C62U cannot be ordered by yeast fitness: at most 0.5 for the first, at most 0.5 for the second.

U28G C29A G52C A57U and U28A C31A A42C A45U G51A A65U cannot be ordered by yeast fitness: at most 0.5 for the first, at most 0.5 for the second.

Compared with C27U U35A, U28C C49U is higher in yeast fitness: 0.771 for the first, 0.905 for the second.

First: U28A A43G G68C
Second: U28C G48A C60A C62U
The yeast fitness of the first is higher: 0.642 for the first, at most 0.5 for the second.

Going from U28C U64C to C27U G38C G39A A43C C60G A65C, the yeast fitness falls from 0.877 to at most 0.5.

Compared with U28C G52A C61U, C27U C55A A69U is lower in yeast fitness: 0.698 for the first, 0.549 for the second.

Going from C27U C66G to C27U C66U, the yeast fitness rises from 0.744 to 0.955.

Going from U28C G39C to C29A A37C A40U G63A, the yeast fitness falls from 0.578 to 0.519.

Going from C29A A37C A45C U47A to U28A A57U, the yeast fitness rises from 0.573 to 0.598.

Going from C27U C60G to U28G C33G C49U G68C A69U, the yeast fitness falls from 0.735 to at most 0.5.

Going from U28A A40U to U28C C66A, the yeast fitness falls from 0.984 to 0.689.

U28A C34U A57G C66U and U28A G48C A70C cannot be ordered by yeast fitness: at most 0.5 for the first, at most 0.5 for the second.

Going from C27U U28G C29G to C27U G50A, the yeast fitness rises from at most 0.5 to 0.991.

Compared with U28A C46A, U28A C46G is lower in yeast fitness: 0.846 for the first, 0.76 for the second.

Going from U28G C31G A45U C46G G58A to U28A C31G C55A G68C, the yeast fitness falls from 0.529 to at most 0.5.

First: U28G A36G A45G A69U
Second: C29A A36U
The yeast fitness of the first is higher: 0.825 for the first, at most 0.5 for the second.

First: U28G G56C
Second: U28A A40C C46G
The yeast fitness of the first is higher: 0.655 for the first, at most 0.5 for the second.

U28C C29G C62U and U28A C31A G51C cannot be ordered by yeast fitness: at most 0.5 for the first, at most 0.5 for the second.

First: C29A
Second: C27U C46G A69C
The yeast fitness of the first is lower: 0.631 for the first, 0.757 for the second.

U28A C55G C62G and U28G C46G C49U C61A cannot be ordered by yeast fitness: at most 0.5 for the first, at most 0.5 for the second.

First: U28G C29A G41C A43U C66G
Second: U28C A42C A43C C55G A57G
The yeast fitness of the first is higher: 0.595 for the first, at most 0.5 for the second.

C27U C34U C49G G56C and C27U C55U C60U A70U cannot be ordered by yeast fitness: at most 0.5 for the first, at most 0.5 for the second.

Going from C27U G41A U47C to U28A C31A, the yeast fitness falls from 1.08 to 0.687.

First: C27U U28C C62U
Second: U28C A36C G67C
The yeast fitness of the first is higher: 0.625 for the first, 0.539 for the second.

Compared with U28C U54G A70U, U28A G63C is higher in yeast fitness: at most 0.5 for the first, 0.624 for the second.

First: U28A A69C
Second: U28A C29G C31U A69U
The yeast fitness of the first is higher: 0.88 for the first, at most 0.5 for the second.

First: C27U C61A A69U
Second: U28A C30U A69C
The yeast fitness of the first is lower: 0.551 for the first, 0.57 for the second.

First: U28G A45G G51C A70G
Second: U28G A36G
The yeast fitness of the first is lower: at most 0.5 for the first, 0.712 for the second.

Going from U28G A40U A43U to U28A G48C A69U A70U, the yeast fitness falls from 0.878 to at most 0.5.

Going from U28C G38C G51C to C27U C46U G48A A69C, the yeast fitness rises from at most 0.5 to 0.696.

First: U28C A65G
Second: U28A C34U A40U A45U C66U
The yeast fitness of the first is higher: 0.998 for the first, at most 0.5 for the second.

First: U28C A43C
Second: U28C A43G
The yeast fitness of the first is lower: 0.758 for the first, 0.976 for the second.

Compared with U28G U35C, U28C G39C G44C G58A is lower in yeast fitness: 0.758 for the first, at most 0.5 for the second.

Compared with C27U G39C, C27U U35A U59C is lower in yeast fitness: 0.613 for the first, at most 0.5 for the second.

Compared with U28C C61U A69U, U28A C29G C33U C34G C62A A69G is lower in yeast fitness: 0.727 for the first, at most 0.5 for the second.

C27U U47G G50A and C29A A37G C49A U64C G68A cannot be ordered by yeast fitness: at most 0.5 for the first, at most 0.5 for the second.

In the case of C29A A45C G48C C49G, the yeast fitness is reported as at most 0.5.

From the RNAGym collection of RNA variant scans (doi:10.1126/science.aae0568)
